# Square brackets hold non-standard residues; d marks the D form. Peptide text beside a SMILES is read from it. d2Nal = N[C@H](Cc1ccc2ccccc2c1)C(=O)O
# Assays:
# Format in all cases: functional
# [1] = species on record: Rattus norvegicus; assay: Antiovulatory activity expressed as the percentage of rats blocked at 50 ug
# Method in brief: (§1)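 Female Sprague-Dawley rats dosed in a 40% propane-1,2-diol/0.9% saline vehicle in a standard antiovulatory assay. The read-out is ovulation block, reported as the percentage of n rats not ovulating at x μg of analogue.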
# [2] = species on record: Rattus norvegicus; assay: In vitro histamine releasing activity determined with peritoneal mast cells from male Sprague-Dawley rats.; settings: Mast cell, read-out: ED50 (the source's name)
# [3] = species on record: Rattus norvegicus; assay: Antiovulatory activity expressed as the percentage of rats blocked at 6 ug; method in brief: as §1
# [4] = species on record: Rattus norvegicus; assay: Antiovulatory activity expressed as the percentage of rats blocked at 12 ug; method in brief: as §1
# [5] = species on record: Rattus norvegicus; assay: Antiovulatory activity expressed as the percentage of rats blocked at 0.5 ug; method in brief: as §1
SMILES,Rats blocked [1] [%],EC50 [2] [µg/mL],Rats blocked [3] [%],Rats blocked [4] [%],Rats blocked [5] [%]
CC(=O)N[C@H](Cc1ccc2ccccc2c1)C(=O)N[C@H](Cc1ccccc1)C(=O)N[C@H](Cc1ccccc1)C(=O)N[C@@H](CO)C(=O)N[C@@H](Cc1ccc(O)cc1)C(=O)N[C@H](CCCN=C(N)N)C(=O)N[C@H](CN[C@@H](CCCN=C(N)N)C(=O)N1CCC[C@H]1C(=O)N[C@H](C)C(=O)O)Cc1ccccc1,0,0.46,,,
CC(=O)N[C@H](Cc1ccc2ccccc2c1)C(=O)N[C@H](Cc1ccccc1)C(=O)N[C@H](Cc1ccccc1)C(=O)N[C@@H](CO)C(=O)N[C@@H](Cc1ccc(O)cc1)C(=O)N[C@@H](CCCCN)CN(C(C)=O)[C@@H](Cc1ccccc1)C(=O)N[C@@H](CCCN=C(N)N)C(=O)N1CCC[C@H]1C(=O)N[C@H](C)C(=O)O,33,1.5,,,
CCN(CC)[C@H](Cc1ccc2ccccc2c1)C(=O)N[C@H](Cc1ccccc1)C(=O)N[C@H](Cc1ccccc1)C(=O)N[C@@H](CO)C(=O)N[C@@H](Cc1ccc(O)cc1)C(=O)N[C@H](CCCN=C(N)N)C(=O)N[C@@H](Cc1ccccc1)C(=O)N[C@@H](CCCN=C(N)N)C(=O)N1CCC[C@H]1C(=O)N[C@H](C)C(=O)O,,0.45,0,,
CC(=O)N[C@H](Cc1ccc2ccccc2c1)C(=O)N[C@H](Cc1ccccc1)C(=O)N[C@H](Cc1ccccc1)C(=O)N[C@@H](CO)C(=O)N[C@@H](Cc1ccc(O)cc1)C(=O)N[C@H](CCCN=C(N)N)C(=O)N[C@@H](Cc1ccccc1)C(=O)N[C@@H](CCCN=C(N)N)C(=O)N1CCC[C@@H]1CN[C@H](C)C(=O)O,,0.21,44,92,
CC(=O)N[C@H](Cc1ccc2ccccc2c1)C(=O)N[C@H](Cc1ccccc1)C(=O)N[C@H](Cc1ccccc1)C(=O)N[C@@H](CO)C(=O)N[C@@H](Cc1ccc(O)cc1)C(=O)N[C@@H](CCCCN)CN[C@@H](Cc1ccccc1)C(=O)N[C@@H](CCCN=C(N)N)C(=O)N1CCC[C@H]1C(=O)N[C@H](C)C(=O)O,60,1.9,,,
CC(=O)N[C@H](Cc1ccc2ccccc2c1)C(=O)N[C@H](Cc1ccccc1)C(=O)N[C@H](Cc1ccccc1)C(=O)N[C@@H](CO)C(=O)N[C@@H](Cc1ccc(O)cc1)C(=O)N[C@H](CCCN=C(N)N)C(=O)N[C@@H](Cc1ccccc1)C(=O)N[C@@H](CCCN=C(N)N)C(=O)N1CCC[C@@H]1CN(C(C)=O)[C@H](C)C(=O)O,100,0.28,,75,
CC(=O)N[C@H](Cc1ccc2ccccc2c1)C(=O)N[C@H](Cc1ccccc1)C(=O)N[C@H](Cc1ccccc1)C(=O)N[C@@H](CO)C(=O)N[C@@H](Cc1ccc(O)cc1)CN(C(C)=O)[C@H](CCCN=C(N)N)C(=O)N[C@@H](Cc1ccccc1)C(=O)N[C@@H](CCCN=C(N)N)C(=O)N1CCC[C@H]1C(=O)N[C@H](C)C(=O)O,0,4,,,
CC(=O)N[C@H](Cc1ccc2ccccc2c1)C(=O)N[C@H](Cc1ccccc1)C(=O)N[C@H](Cc1ccccc1)C(=O)N[C@@H](CO)CN(C(C)=O)[C@@H](Cc1ccc(O)cc1)C(=O)N[C@H](CCCN=C(N)N)C(=O)N[C@@H](Cc1ccccc1)C(=O)N[C@@H](CCCN=C(N)N)C(=O)N1CCC[C@H]1C(=O)N[C@H](C)C(=O)O,0,0.45,,,
CC(=O)N[C@H](CN[C@H](Cc1ccccc1)C(=O)N[C@H](Cc1ccccc1)C(=O)N[C@@H](CO)C(=O)N[C@@H](Cc1ccc(O)cc1)C(=O)N[C@H](CCCN=C(N)N)C(=O)N[C@@H](Cc1ccccc1)C(=O)N[C@@H](CCCN=C(N)N)C(=O)N1CCC[C@H]1C(=O)N[C@H](C)C(=O)O)Cc1ccc2ccccc2c1,0,1.5,,,
CC(=O)N[C@H](Cc1ccc2ccccc2c1)C(=O)N[C@H](CN[C@H](Cc1ccccc1)C(=O)N[C@@H](CO)C(=O)N[C@@H](Cc1ccc(O)cc1)C(=O)N[C@H](CCCN=C(N)N)C(=O)N[C@@H](Cc1ccccc1)C(=O)N[C@@H](CCCN=C(N)N)C(=O)N1CCC[C@H]1C(=O)N[C@H](C)C(=O)O)Cc1ccccc1,0,0.35,,,
CCN[C@H](Cc1ccc2ccccc2c1)C(=O)N[C@H](Cc1ccccc1)C(=O)N[C@H](Cc1ccccc1)C(=O)N[C@@H](CO)C(=O)N[C@@H](Cc1ccc(O)cc1)C(=O)N[C@H](CCCN=C(N)N)C(=O)N[C@@H](Cc1ccccc1)C(=O)N[C@@H](CCCN=C(N)N)C(=O)N1CCC[C@H]1C(=O)N[C@H](C)C(=O)O,,0.34,17,,
CC(=O)N[C@H](Cc1ccc2ccccc2c1)C(=O)N[C@H](Cc1ccccc1)C(=O)N[C@H](CN[C@@H](CO)C(=O)N[C@@H](Cc1ccc(O)cc1)C(=O)N[C@H](CCCN=C(N)N)C(=O)N[C@@H](Cc1ccccc1)C(=O)N[C@@H](CCCN=C(N)N)C(=O)N1CCC[C@H]1C(=O)N[C@H](C)C(=O)O)Cc1ccccc1,0,0.43,,,
CC(=O)N[C@H](Cc1ccc2ccccc2c1)C(=O)N[C@H](Cc1ccccc1)C(=O)N[C@H](Cc1ccccc1)C(=O)N[C@@H](CO)CN[C@@H](Cc1ccc(O)cc1)C(=O)N[C@H](CCCN=C(N)N)C(=O)N[C@@H](Cc1ccccc1)C(=O)N[C@@H](CCCN=C(N)N)C(=O)N1CCC[C@H]1C(=O)N[C@H](C)C(=O)O,,0.19,,63,
CC(=O)N[C@H](Cc1ccc2ccccc2c1)C(=O)N[C@H](Cc1ccccc1)C(=O)N[C@H](Cc1ccccc1)C(=O)N[C@@H](CO)C(=O)N[C@H](CN[C@H](CCCN=C(N)N)C(=O)N[C@@H](Cc1ccccc1)C(=O)N[C@@H](CCCN=C(N)N)C(=O)N1CCC[C@H]1C(=O)N[C@H](C)C(=O)O)Cc1ccc(O)cc1,,1.5,,100,
CC(=O)N[C@H](Cc1ccc2ccccc2c1)C(=O)N[C@H](Cc1ccccc1)C(=O)N[C@H](Cc1ccccc1)C(=O)N[C@@H](CO)C(=O)N[C@@H](Cc1ccc(O)cc1)C(=O)N[C@H](CCCN=C(N)N)C(=O)N[C@@H](Cc1ccccc1)C(=O)N[C@@H](CCCN=C(N)N)C(=O)N1CCC[C@H]1C(=O)N[C@H](C)C(N)=O (Ac-[d2Nal][dF][dF]SY[dR]FRP[dA]-NH2),,0.11,,,56

# From ChEMBL document CHEMBL1124207, “Effect of the CH2NH and CH2NAc peptide bond isosteres on the antagonistic and histamine releasing activities of a luteinizing hormone-releasing hormone analogue” (1988)
